{"source": "paper PMC2213236", "about": "(The Journal of Experimental Medicine, 2005)", "key": {"[1]": {"test_system": "murine T cells", "details": "first 14 amino acids of the A-chain of bovine insulin; cited from earlier work"}, "[2]": {"test_system": "human T cells", "details": "first 14 amino acids of the A-chain of bovine insulin; cited from earlier work"}, "[3]": {"test_system": "human CD4^+ T cell clones to proinsulin", "type": "cell-based", "details": "for stimulation of clones by insulin and proinsulin: titrated from 1 μM to 0.1 nM, mean of triplicates ± SEM", "procedure,_shortened": "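Clones were cultured in triplicate in IMDM with 5% pooled human serum and irradiated APCs (autologous or HLA-matched PBMCs at 20 Gy, or EBV B-cell lines at 50 Gy). Insulin or proinsulin was used at 10 μg/ml, with anti-HLA DR mAb at 5 μg/ml where indicated. RP-HPLC fractions were tested at 1/400. After 2 d, 3H-thymidine (0.5 μCi/well, 18 h) was added; β-scintillation; mean ± SEM of triplicates.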"}, "[4]": {"test_system": "HLA DRB1*0404", "experiment": "HLA DR binding", "set-up": "species or system human", "details": "compared with the serine-substituted homologue"}, "[5]": {"experiment": "Formation and reduction of the vicinal disulfide bond", "type": "physicochemical", "details": "MS, unpublished data"}, "[6]": {"test_system": "proinsulin-specific CD4^+ T cell clones from two healthy HLA DR4^+ donors", "experiment": "Proliferation of proinsulin-specific CD4+ T cell clones from healthy donors", "type": "cell-based, human", "details": "13 clones from two healthy HLA DR4^+ donors (6 and 7 clones); unpublished data"}}}
{"substance": "GIVEQCCASVCSLY", "values": [{"measurement": "recognition by T cells after immunization", "setting": "[1]", "value": "recognized"}, {"measurement": "recognition by T cells after immunization", "setting": "[2]", "value": "recognized"}]}
{"substance": "KRGIVDQCCTSICSL", "values": [{"measurement": "potency relative to the human homologue (fold less potent)", "setting": "[3]; mouse vs human insulin A1-13, 50—0.05 μM peptide", "value": "~10 -fold less potent"}]}
{"substance": "KRGIVEQC-CTSISSL (disulfide)", "values": [{"measurement": "effect of the vicinal disulfide bond on binding to HLA DR4", "setting": "[4]", "value": "did not alter binding to HLA DR4"}, {"measurement": "effect of dithiothreitol on the vicinal disulfide bond", "setting": "[5]; dithiothreitol treatment, mass increased by 2 Dltons", "value": "reduced the vicinal disulfide bond"}]}
{"substance": "KRGIVEQCCTSICSL [KR-A1-13]", "values": [{"measurement": "clones proliferating in response to peptide", "setting": "[6]", "value": "none"}]}
{"substance": "S-6: serine substituted for the cysteine at A6", "values": [{"measurement": "proliferation of T cell clones to RP-HPLC fractions", "setting": "[3]; S-6 peptide in similar experiments, unpublished data", "value": "No fractions stimulated proliferation"}]}
{"substance": "S-11: analogue peptide with serine substituted for cysteine at position A11 (KRGIVEQSSTSISSL)", "values": [{"measurement": "effect of TCEP reduction on ability to stimulate the clones", "setting": "[3]; S-11 peptide (1 μM) treated with the disulfide-reducing agent TCEP", "value": "abolished the ability of S-11 to stimulate the clones"}, {"measurement": "formation of the vicinal disulfide bond", "setting": "[5]; S-11 peptide in culture medium", "value": "within minutes"}]}
{"substance": "insulin: clinical grade recombinant insulin", "values": [{"measurement": "HLA DR dependence of the response to insulin", "setting": "[3]; clinical grade recombinant insulin 10 μg/ml, anti-HLA DR mAb 5 μg/ml", "value": "HLA DR dependent"}, {"measurement": "stimulation of clones by insulin and proinsulin", "setting": "[3]", "value": "stimulated the clones equally"}]}
{"substance": "proinsulin: Recombinant human proinsulin produced in-house, shown to be folded correctly and free of endotoxin", "values": [{"measurement": "stimulation of clones by insulin and proinsulin", "setting": "[3]", "value": "stimulated the clones equally"}]}
